Screens (PubChem BioAssay)
Most compounds without a hit are left out; they make up all but 2.1% or so of the library.
RORA act = RORA (human) activation; CHO-K1 Gal4-RORA LBD luciferase reporter, luminescence; percent increase over mock-subtracted basal signal; activation, % at 10 µM; 65,000 compounds, 1.5% hits; AID 560;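 active means activation above the mean of all tested compounds plus 3 SD, cut at about 49% in these data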;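 further: 0% = DMSO-treated RORA cells and 100% = added signal equal to DMSO minus mock-transfected cells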
Target sequence (P35398 whole entry, looked up, the tested form may be a part): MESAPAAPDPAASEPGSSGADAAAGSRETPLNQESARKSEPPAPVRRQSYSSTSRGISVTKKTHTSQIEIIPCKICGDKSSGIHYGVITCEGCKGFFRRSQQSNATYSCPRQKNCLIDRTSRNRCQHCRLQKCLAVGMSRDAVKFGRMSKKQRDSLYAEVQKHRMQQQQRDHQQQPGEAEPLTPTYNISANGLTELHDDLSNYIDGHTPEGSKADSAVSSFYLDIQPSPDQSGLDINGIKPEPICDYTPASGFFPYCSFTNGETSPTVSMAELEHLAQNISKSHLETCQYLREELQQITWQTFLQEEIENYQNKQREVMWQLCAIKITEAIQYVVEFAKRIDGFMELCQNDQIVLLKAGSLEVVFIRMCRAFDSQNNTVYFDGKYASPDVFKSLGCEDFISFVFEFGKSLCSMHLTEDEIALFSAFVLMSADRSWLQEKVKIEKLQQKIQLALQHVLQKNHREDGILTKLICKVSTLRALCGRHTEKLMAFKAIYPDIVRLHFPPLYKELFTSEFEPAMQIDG
E coli RNAP = blocks E. coli RNA polymerase transcription; P0A8V2; fluorescence transcription assay; inhibition, %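 (tested at 10 µM)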; 62,000 compounds, 0.2% hits; in the data active means inhibition above about 20%;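 further: 0% = enzyme without compound and 100% = no enzyme blank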
TNAP act mid DEA = activates human TNAP at intermediate phosphate acceptor concentration. P05186. purified TNAP, CDP-star luminescence, 100 mM DEA, 30 min; hits give high values; scale: 0 levamisole-inhibited, 1 vehicle-only enzyme. activation factor at 20 µM. 64,000 tested, under 10 active. AID 813;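 active means activation factor of at least 2 at 20 µM, relative to controls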
MT1-MMP txn act = activates MT1-MMP transcription | activation factor at 10 µM | AID 750 | HT1080 MT1-MMP promoter luciferase reporter, luminescence, overnight; hits give high values | 86,000 compounds, 0.16% hits;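 active means activation factor of at least 2 for MT1-MMP transcription at 10 µM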
SF-1 act = activators of human nuclear receptor SF-1; Q13285; AID 522; CHO-K1 Gal4-SF-1 LBD luciferase reporter; % increase over DMSO SF-1-specific signal; activation, % at 10 µM; 65,000 compounds, 1.9% hits;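 active means activation above the mean activation of all tested compounds plus 3 SD, cut at about 50% in these data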
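material = CHO-K1 cells with Gal4–hSF-1 LBD chimera plus Gal4-driven luciferase | compound = 10 µM single point, 1% DMSO | incubation = 20 h compound exposure at 37 °C after 1 h cell settling | measured by = SteadyLite luciferase luminescence | evaluation = percent activation relative to DMSO median and mock-transfected background | control set = DMSO negative control and −SF1 background wells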
The depositor's hits bear a star; x = no result given.

SMILES	RORA act	E coli RNAP	TNAP act mid DEA	MT1-MMP txn act	SF-1 act
O=C(COC(=O)c1ccccn1)NCCCc1ccccc1	20.1	x	1	1	-3.1
Cc1ccc2cc(CN(Cc3ccco3)C(=O)c3cccs3)c(=O)[nH]c2c1	76.2*	13.3	0.8	0.8	44.8
O=C(c1cc(-c2ccccc2O)on1)N1CCc2ccccc2C1	-13.7	9.6	1	1.1	23.1
Cc1cc(NC(=O)C23CCC(C)(c4nc5cc(Cl)c(Cl)cc5nc42)C3(C)C)no1 (stereo unspecified)	0.5	8.8	0.8	1.1	-12.3
COc1ccc(NC(=O)NCc2cccn2C)c(OC)c1	-4.9	x	x	1	16.2
N=C1C(c2nc3ccccc3s2)=C(O)CN1Cc1ccco1	36.2	11.8	1	1.4	51.5*
Cc1ncsc1C(=O)Nc1nc2c(s1)CC(C)CC2 (stereo unspecified)	55.9*	x	1	1.1	61.7*
Nc1c(C(=O)NCc2ccco2)sc2nc3c(cc12)C(=O)CCC3	6.8	5.1	0.9	1.1	31.3
O=C(Nc1ccon1)c1cc(-c2ccccc2)nc2ccccc12	-1.9	20.7*	0.9	1.1	1.2
COCc1cc(C)nc2sc(C(=O)Nc3nccs3)c(N)c12	31.2	8.5	1	1.4	92.1*
CCN1CCCC1CNC(=O)Cn1cnc2sc(C)c(S(=O)(=O)N3CCC(C)CC3)c2c1=O (stereo unspecified)	4.8	5.9	0.9	1	-9.5
COc1ccc(NC(=O)c2sc(SC)nc2N)cc1	62.2*	8.1	0.9	1.7	60.6*
COc1cc(OC)cc(-c2ncc3ccccn23)c1	x	x	x	1.2	x
CCc1cc2c(=O)c(-c3ccc4c(c3)OCCO4)coc2cc1OC(=O)c1ccco1	29.2	3.8	0.9	0.6	66.2*
Cc1nc2c(C(=O)N3CCCCC3)cnn2c(C)c1Cc1ccccc1F	75.5*	7.4	0.9	1.2	41.6
Cc1ccc2[nH]c(-c3cccc(N)c3)cc2c1	55.0*	x	0.9	1.3	51.3*
CC(CC(=O)c1cccs1)CC(=O)c1cccs1	73.9*	-9.1	0.9	1.9	74.2*
CCN(CC)CCCNC(=O)c1cc2c(=O)n(C)c3ccccc3c2n1C	-14.7	3.9	1	1.1	-4.8
O=C(Nc1cccc2ccccc12)c1cnccn1	15.4	9.8	0.8	1.6	62.7*
CCN(CC)CCCN1C(=O)C(O)=C(C(=O)c2cccs2)C1c1ccccn1 (stereo unspecified)	-0.1	8.8	0.9	1.3	-6.8
c1cn2cc(CSC3CCCCC3)nc2s1	29.9	8.0	0.9	1.4	59.6*
Cc1cccc(-n2nnc(C(=O)Nc3ccc(F)cc3)c2N)c1	82.5*	-0.8	0.9	1.6	99.7*
COCCCNC(=O)c1cc2c(=O)n(C)c3ccccc3c2n1C	60.3*	5.9	0.9	1	38.5
Cc1cc(C(=O)N2CCN(CCc3ccccc3)CC2)no1	-3.8	3.5	0.9	1.1	-4.4
COC(=O)c1cccc(C23CC4(C2)[C@H](CN(CC2CCCCC2)[C@@H]4c2ccccc2)C3c2ccc(Cl)nc2)c1 (stereo partly specified)	x	x	x	1	x
SMILES	RORA act	E coli RNAP	TNAP act mid DEA	MT1-MMP txn act	SF-1 act
C=CCOc1ccc(/C=C/C(C)=N\O)cc1	86.4*	5.0	0.9	1.1	19.8
O=C(Nc1ccc2nc(-c3ccc(Br)o3)[nH]c2c1)c1ccco1	54.7*	x	0.9	1.3	30.4
Nc1ccc2oc(CCc3ccccc3)nc2c1	144.5*	8.9	0.8	1.4	79.4*
CC(=O)Oc1ccc2cc(-c3nc4ccccc4n3C)c(=O)oc2c1	76.1*	-73.8	1	1.5	64.6*
CC(=O)C(C)Oc1ccc2c3c(c(=O)oc2c1)CCCCC3 (stereo unspecified)	20.4	-2.1	0.9	1.9	53.7*
COCCOc1nc2c(c(=O)n(C)c(=O)n2C)n1Cc1cccc(OC)c1	x	x	x	1	x
O=C(Cn1c(=O)[nH]c2ccsc2c1=O)NC1CCCCCC1	-8.3	9.1	0.9	1	8.1
COc1cc(C2C(C(C)=O)=C(O)C(=O)N2CCN(C)C)ccc1O (stereo unspecified)	x	x	x	1.1	x
CC1=C(C(=O)OCc2ccccc2)C(c2ccc(C3CCCCC3)cc2)NC(=O)N1CCCCCC(=O)O (stereo unspecified)	x	x	x	1	x
CC1=Nc2ncnn2C(c2ccccc2)/C1=N\O (stereo unspecified)	10.6	4.5	0.9	1.2	-0.3
CCOC(=O)C1=C(N)c2ccccc2CC1C(C)C (stereo unspecified)	-4.0	7.4	0.8	1.2	-4.1
CCC/C=C(\CCC)C(NS(=O)(=O)c1ccc(C(F)(F)F)cc1)c1ccc(-c2ccccc2)cc1 (stereo unspecified)	x	x	x	1.2	x
COc1cc(OC)cc(C(=O)Nc2ccc(-n3cnnn3)c(C)c2)c1	50.1*	-8.0	1	1.6	54.1*
CNc1nc(OCC(F)(F)F)nc(N2CCN(C34CC5CC(CC(C5)C3)C4)CC2)n1	x	x	x	1.2	x
COCCNC(=O)[C@@]1(Cc2ccccc2)C=C[C@@H](C)N1C(=O)OC	x	x	x	1	x
CC(=O)/C(C#N)=C1\NC(=O)C(Cc2ccccc2Cl)S1 (stereo unspecified)	-38.0	32.0*	0.9	1.4	-29.9
Nc1nc(CSc2ccccn2)nc(Nc2ccccc2)n1	24.1	-1.4	0.9	1.1	58.4*
Cc1cnc(NC(=O)CSc2nnc(-c3ccccc3)o2)s1	20.6	1.8	0.9	1.2	87.9*
CC1=C(C(=O)OCC(Br)(Br)Br)C(c2ccccc2)NC(=O)N1CCCC(=O)O (stereo unspecified)	x	x	x	1.3	x
O=C(Oc1ccc(-c2ccccc2)cc1)N1CCCCC1	85.9*	2.4	1	1.2	71.7*
CC1CCC(NC(=O)Cn2c(=O)[nH]c3ccsc3c2=O)CC1 (stereo unspecified)	51.1*	0.0	0.9	1.7	46.7
CCOC(=O)c1nnc2c(Br)c(-c3ccccc3)nn2c1C	x	x	x	1	x
CCN1CCN(C(C)C(=O)Nc2c(C)n(C)n(-c3ccccc3)c2=O)CC1 (stereo unspecified)	x	x	x	1.1	x
Cn1c(=O)c2c(ncn2CC(=O)Nc2cc(Cl)c(Cl)cc2Cl)n(C)c1=O	7.4	4.7	0.9	0.9	-2.8
CC1CCN(C(=O)c2cc(-c3ccccc3O)on2)CC1	63.8*	7.5	1	1.2	99.1*
Cc1ccc(N(C(=O)C2CCC(=O)N2)C2(C(=O)NC3CCCC3)CCCCC2)cc1 (stereo unspecified)	x	x	x	1	x
Clc1ccc(OCCn2cnc3ccccc32)cc1	18.4	6.5	1	1.1	-13.9
Cn1c(=O)c2c(nc(SCC(=O)N3CCc4ccccc43)n2Cc2ccc(F)cc2)n(C)c1=O	x	x	x	1.4	x
Cc1ccc(C(=O)c2oc3ccccc3c2N)cc1	x	x	x	1.6	x
CC1(C)CC(=O)c2cnc(N3CCN(c4ccccc4)CC3)nc2C1	4.2	10.1	1	1.2	1.0
